Assay results published in ChEMBL document CHEMBL1155233, “Structure mechanism insights and the role of nitric oxide donation guide the development of oxadiazole-2-oxides as therapeutic agents against schistosomiasis” (J Med Chem, 2009).
≈ marks a conversion by molar mass, not a printed value. Calls of active or inactive are those of the source. The calls are words filed in the database; no cut-off is given here.

Key:
[1] = Solubility by quantitative nitrogen detection based method
[2] = system: Schistosoma mansoni; test: Antischistosomal activity against Schistosoma mansoni assessed as induction of parasite mortality after 16 hrs; format: functional; parameters: concentration or dose not given beside the values
In short: (§1)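 Cultured ex vivo worms were exposed to 10 μM compound. Worm effects were scored by visual examination at time points over a 72 h time-course.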

[3] = Metabolic stability in human liver microsomes assessed as compound remaining over 60 mins in presence of NADPH; format: ADME, Microsome; conditions: read-out: Stability
[4] = system: Schistosoma mansoni; test: Antischistosomal activity against Schistosoma mansoni assessed as induction of parasite mortality after 48 hrs; format: functional; parameters: concentration or dose not given beside the values; in short: as §1
[5] = target: T1, Thioredoxin glutathione reductase (Schistosoma mansoni, UniProt Q962Y6); test: Inhibition of Schistosoma mansoni TGR
T1 sequence (Q962Y6 whole entry): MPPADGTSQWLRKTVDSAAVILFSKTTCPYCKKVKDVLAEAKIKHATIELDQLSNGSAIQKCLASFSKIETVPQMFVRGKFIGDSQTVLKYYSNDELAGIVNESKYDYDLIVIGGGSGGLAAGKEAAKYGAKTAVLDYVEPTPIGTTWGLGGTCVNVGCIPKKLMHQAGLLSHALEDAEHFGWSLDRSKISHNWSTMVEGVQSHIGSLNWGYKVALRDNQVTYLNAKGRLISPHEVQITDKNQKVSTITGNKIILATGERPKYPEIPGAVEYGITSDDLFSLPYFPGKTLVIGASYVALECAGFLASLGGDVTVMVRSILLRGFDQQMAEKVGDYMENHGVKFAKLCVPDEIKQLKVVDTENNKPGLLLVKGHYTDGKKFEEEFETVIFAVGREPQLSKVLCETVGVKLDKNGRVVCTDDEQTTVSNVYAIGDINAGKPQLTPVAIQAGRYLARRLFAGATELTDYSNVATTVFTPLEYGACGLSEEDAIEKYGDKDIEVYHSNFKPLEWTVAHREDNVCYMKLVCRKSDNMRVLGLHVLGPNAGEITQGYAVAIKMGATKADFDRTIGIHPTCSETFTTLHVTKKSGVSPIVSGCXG

[6] = system: Schistosoma mansoni; test: Antischistosomal activity against Schistosoma mansoni assessed as parasite killing after 2 hrs; format: functional, organism-based; in short: as §1
[7] = target: hERG (KCNH2) (Homo sapiens, UniProt Q12809); test: Inhibition of human ERG expressed in HEK293 cells at 10 uM by fast patch clamp method; conditions: HEK293 cells expressing human ERG
Sequence of hERG (KCNH2) (Q12809 whole entry): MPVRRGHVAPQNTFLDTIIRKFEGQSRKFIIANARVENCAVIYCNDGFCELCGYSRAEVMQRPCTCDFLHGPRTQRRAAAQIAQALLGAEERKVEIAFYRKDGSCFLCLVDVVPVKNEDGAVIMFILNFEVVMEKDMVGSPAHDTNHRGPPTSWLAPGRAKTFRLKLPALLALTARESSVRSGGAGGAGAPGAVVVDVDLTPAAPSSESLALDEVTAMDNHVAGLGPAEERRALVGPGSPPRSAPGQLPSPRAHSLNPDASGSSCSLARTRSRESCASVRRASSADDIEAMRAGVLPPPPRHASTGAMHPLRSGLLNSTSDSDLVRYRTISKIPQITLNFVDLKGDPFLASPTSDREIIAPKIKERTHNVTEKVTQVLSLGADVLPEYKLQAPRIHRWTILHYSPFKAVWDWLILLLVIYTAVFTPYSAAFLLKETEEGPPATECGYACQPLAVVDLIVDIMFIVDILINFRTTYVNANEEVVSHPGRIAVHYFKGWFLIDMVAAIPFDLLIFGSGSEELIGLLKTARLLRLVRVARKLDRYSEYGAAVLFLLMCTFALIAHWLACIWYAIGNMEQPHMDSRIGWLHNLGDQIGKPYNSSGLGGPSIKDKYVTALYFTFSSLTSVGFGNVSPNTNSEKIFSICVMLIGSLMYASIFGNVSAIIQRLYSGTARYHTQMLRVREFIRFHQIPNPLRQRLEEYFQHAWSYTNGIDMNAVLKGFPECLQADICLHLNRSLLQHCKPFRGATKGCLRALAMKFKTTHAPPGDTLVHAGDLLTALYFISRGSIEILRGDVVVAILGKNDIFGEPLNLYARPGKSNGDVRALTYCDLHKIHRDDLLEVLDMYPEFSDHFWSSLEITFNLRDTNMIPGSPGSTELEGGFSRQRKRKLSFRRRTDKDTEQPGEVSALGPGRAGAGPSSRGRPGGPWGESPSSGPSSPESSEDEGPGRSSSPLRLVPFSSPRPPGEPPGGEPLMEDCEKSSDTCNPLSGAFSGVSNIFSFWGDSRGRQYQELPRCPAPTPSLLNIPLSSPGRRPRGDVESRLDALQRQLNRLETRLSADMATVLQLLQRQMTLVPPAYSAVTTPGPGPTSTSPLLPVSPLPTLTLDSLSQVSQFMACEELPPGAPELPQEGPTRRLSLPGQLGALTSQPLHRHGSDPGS

[8] = system: Schistosoma mansoni; test: Antischistosomal activity against Schistosoma mansoni assessed as induction of parasite mortality after 24 hrs; format: functional; parameters: concentration or dose not given beside the values; in short: as §1
[9] = system: Schistosoma mansoni; test: Antischistosomal activity against Schistosoma mansoni assessed as parasite killing after 4 hrs; format: functional; in short: as §1
[10] = Metabolic stability in human liver microsomes assessed as compound remaining over 60 mins in absence of NADPH; format: ADME, Microsome; conditions: read-out: Stability
[11] = system: Caco-2; test: Apparent permeability from basolateral to apical side of human Caco-2 cells
[12] = Induction of nitric oxide release at 10 uM in presence of Schistosoma mansoni recombinant TGR and NADPH; format: functional
[13] = system: Schistosoma mansoni; test: Antischistosomal activity against Schistosoma mansoni assessed as induction of parasite mortality after 72 hrs; format: functional; parameters: concentration or dose not given beside the values; in short: as §1
[14] = Induction of nitric oxide release at 10 uM in presence of Schistosoma mansoni recombinant TGR; format: functional
[15] = Induction of nitric oxide release at 10 uM in presence of cysteine; format: physicochemical
[16] = target: T2, Glutathione reductase, mitochondrial (Homo sapiens, UniProt P00390); test: Inhibition of human recombinant GR after 15 mins in presence of NADPH
T2 sequence (P00390 whole entry): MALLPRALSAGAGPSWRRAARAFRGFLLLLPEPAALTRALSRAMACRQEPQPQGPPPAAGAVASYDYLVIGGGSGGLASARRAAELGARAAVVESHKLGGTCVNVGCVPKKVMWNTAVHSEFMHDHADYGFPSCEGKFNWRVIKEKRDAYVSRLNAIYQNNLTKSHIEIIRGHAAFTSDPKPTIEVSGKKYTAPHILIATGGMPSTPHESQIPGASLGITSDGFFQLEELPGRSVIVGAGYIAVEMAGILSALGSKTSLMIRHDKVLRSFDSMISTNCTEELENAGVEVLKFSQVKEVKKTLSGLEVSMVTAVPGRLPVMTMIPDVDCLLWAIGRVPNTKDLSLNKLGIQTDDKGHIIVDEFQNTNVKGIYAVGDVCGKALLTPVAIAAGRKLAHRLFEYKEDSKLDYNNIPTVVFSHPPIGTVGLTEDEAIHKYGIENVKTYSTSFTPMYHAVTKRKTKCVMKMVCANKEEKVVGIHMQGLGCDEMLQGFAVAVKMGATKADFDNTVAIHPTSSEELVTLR

[17] = system: Schistosoma mansoni; test: Antischistosomal activity against Schistosoma mansoni assessed as induction of parasite mortality after 8 hrs; format: functional; parameters: concentration or dose not given beside the values; in short: as §1
[18] = Reactivity with cysteine at 0.1 mM in 0.1M phosphate buffer assessed as amount of compound unreacted by HPLC
[19] = system: Schistosoma mansoni; test: Antischistosomal activity against Schistosoma mansoni assessed as induction of parasite sluggish movement after 48 hrs; format: functional, organism-based; in short: as §1
[20] = target: T3, Thioredoxin reductase 1, cytoplasmic (Rattus norvegicus, UniProt O89049); test: Inhibition of rat recombinant TrxR1 after 10 mins
T3 sequence (O89049 whole entry): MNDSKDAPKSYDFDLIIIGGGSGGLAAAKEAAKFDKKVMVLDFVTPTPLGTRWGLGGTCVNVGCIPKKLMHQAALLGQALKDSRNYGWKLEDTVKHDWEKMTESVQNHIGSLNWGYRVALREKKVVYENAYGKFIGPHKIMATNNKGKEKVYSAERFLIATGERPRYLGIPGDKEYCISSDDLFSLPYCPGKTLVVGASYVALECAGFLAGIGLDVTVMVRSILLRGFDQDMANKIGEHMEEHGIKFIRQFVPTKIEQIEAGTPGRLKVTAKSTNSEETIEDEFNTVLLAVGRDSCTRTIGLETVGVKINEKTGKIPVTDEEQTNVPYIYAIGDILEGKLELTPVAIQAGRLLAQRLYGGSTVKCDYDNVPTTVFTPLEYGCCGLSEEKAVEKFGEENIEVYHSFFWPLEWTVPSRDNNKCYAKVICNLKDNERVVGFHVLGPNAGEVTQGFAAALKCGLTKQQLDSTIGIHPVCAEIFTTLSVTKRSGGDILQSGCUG

[21] = system: Schistosoma mansoni; test: Antischistosomal activity against Schistosoma mansoni assessed as induction of parasite curling after 8 hrs; format: functional, organism-based; in short: as §1
[22] = system: Schistosoma mansoni; test: Antischistosomal activity against Schistosoma mansoni assessed as induction of parasite sluggish movement after 4 hrs; format: functional, organism-based; in short: as §1
[23] = system: Schistosoma mansoni; test: Antischistosomal activity against Schistosoma mansoni assessed as induction of parasite sluggish movement after 8 hrs; format: functional, organism-based; in short: as §1
[24] = system: Schistosoma mansoni; test: Antischistosomal activity against Schistosoma mansoni assessed as induction of parasite sluggish movement after 16 hrs; format: functional, organism-based; in short: as §1
[25] = system: Schistosoma mansoni; test: Antischistosomal activity against Schistosoma mansoni assessed as induction of parasite curling after 4 hrs; format: functional, organism-based; in short: as §1
[26] = system: Caco-2; test: Apparent permeability from apical to basolateral side of human Caco-2 cells
[27] = Distribution coefficient, log D of the compound; conditions: octanol/water
[28] = system: Schistosoma mansoni; test: Antischistosomal activity against Schistosoma mansoni assessed as induction of parasite sluggish movement after 24 hrs; format: functional, organism-based; in short: as §1

| SMILES | solubility [1] | Activity [2] | Activity [4] | Activity [6] | inhibition at 10 µM [7] | Activity [8] | Activity [9] | Activity [12] | Activity [13] | Activity [14] | Activity [15] | IC50 [16] | Activity [17] | IC50 [20] | also measured |
| --- | --- | --- | --- | --- | --- | --- | --- | --- | --- | --- | --- | --- | --- | --- | --- |
| N#Cc1c(-c2cccs2)no[n+]1[O-] | 240 µM (≈ 46.4 µg/mL) | 25% | 100% | inactive | 3.4% | 25% | inactive | 2% | 100% | 1% | 20% |  |  |  | remaining at 1 h [3]: 1%; IC50 [5]: 3.5 µM; remaining at 1 h [10]: 64%; Papp [11]: 9 ×10⁻⁶ cm/s |
| Cc1c(-c2ccccc2)no[n+]1[O-] |  | inactive |  | inactive |  | inactive | inactive | < 1% | 5% | < 1% | 2% | > 50 µM | inactive | > 400 µM | Activity [18]: inactive; Activity [19]: Active |
| N#Cc1c(-c2ccc(F)c(Br)c2)no[n+]1[O-] |  | Active | 75% | inactive |  | 5% | inactive | 19% | 100% | 2% | 69% | > 50 µM |  | 250 µM | Activity [21]: Active |
| N#Cc1c(-c2cccc(Cl)c2)no[n+]1[O-] |  | 20% | 80% | inactive |  | 64% |  | 12% | 100% | 1% | 50% | 35.7 µM | 15% | < 12.5 µM | Activity [22]: Active |
| N#Cc1c(-c2ccc(O)cc2)no[n+]1[O-] |  | 15% | 60% | inactive |  | 40% | inactive |  | 100% |  |  | > 50 µM |  | > 400 µM | Activity [23]: Active |
| N#Cc1c(-c2ccc(-c3ccccc3)cc2)no[n+]1[O-] |  |  | 40% | inactive |  | Active | inactive |  | 45% |  |  |  |  |  | Activity [24]: Active; Activity [23]: Active |
| N#Cc1c(-c2cccc(-c3no[n+]([O-])c3C#N)c2)no[n+]1[O-] | 5 µM (≈ 1.48 µg/mL) | 60% | 100% | inactive | 7.8% | 100% |  |  |  |  |  | > 50 µM | 45% | 150 µM | Activity [25]: Active |
| N#Cc1c(-c2ccc(Br)cc2)no[n+]1[O-] | 18.6 µM (≈ 4.95 µg/mL) | 60% | 100% | inactive | 5.5% | 100% |  | 19% | 100% | 4% | 68% | > 50 µM | 39% | 250 µM | Papp [26]: 7.9 ×10⁻⁶ cm/s; remaining at 1 h [3]: 10%; logD [27]: 3.1; Activity [22]: Active; remaining at 1 h [10]: 67%; Papp [11]: 4.8 ×10⁻⁶ cm/s |
| O=Cc1c(-c2ccccc2)no[n+]1[O-] |  | inactive | 3% | inactive |  |  | inactive | 7% | 5% | 1% | 9% | 35.2 µM | inactive | < 12.5 µM | Activity [28]: Active |
| N#Cc1c(-c2cc(F)cc(-c3no[n+]([O-])c3C#N)c2)no[n+]1[O-] | 89.1 µM (≈ 28 µg/mL) | 55% | 100% | inactive | 29.4% | 78% | inactive |  |  |  |  |  |  |  | Papp [26]: 7.9 ×10⁻⁶ cm/s; remaining at 1 h [3]: 20%; Activity [18]: Active; logD [27]: 2.91; remaining at 1 h [10]: 51%; Papp [11]: 2.7 ×10⁻⁶ cm/s |
| N#Cc1c(-c2ccccc2)no[n+]1[O-] [FUROXAN] |  |  |  | inactive |  |  |  | 15% |  | 1.5% |  |  |  |  | Activity [25]: Active; Activity [18]: Active |
